M1 PAM parental: counter-screen for M1 PAMs: effect in parental CHO-K1 cells; ATP EC20, Fluo-8 calcium fluorescence; 0% at ATP EC20, 100% at ATP max; activation, % at 3 µM; 360,000 tested, 0.02% active;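 active = activation above the run cutoff, the mean activation of all test compounds plus 3 SD, cut at about 40% in these data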;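 note: peak over basal fluorescence ratio in a 140 s read after ATP addition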
CHO-K1 Ca ag: nonselective activator or artifact in parental CHO-K1 cells | Fluo-8 calcium fluorescence; scaled to maximal ATP response, vehicle zero | 360,000 tested, 0.48% active | AID 602248 | activation, % at 3 µM; in the data active = activation above about 15%;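 note: untransfected CHO-K1 host cells lacking M1 receptor as counterscreen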
CHO parental Ca: counter-screen: ATP calcium response change in parental CHO cells; parental CHO-K1, ATP-induced calcium, Fluo-8 fluorescence; 330,000 tested, 0.63% active; inhibition, % at 5.6 µM;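 active = inhibition above that plate's mean sample inhibition plus 3 SD, cut at about 26% in these data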;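 note: 0% = ATP-challenged DMSO wells and 100% = DMSO wells without ATP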
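Test system: untransfected parental CHO cell line; also added: ATP stimulus; dosing: 5.6 µM, single dose; signal: calcium-sensitive Fluo-8 fluorescence; measure: percent inhibition of ATP-evoked calcium rise, normalized to controls; benchmarks: low control ATP plus DMSO, high control DMSO only; replication: one well per compound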
CHO-K1 Ca antag: counter-screen for M1 antagonists: effect in parental CHO-K1 cells. ATP-induced calcium, Fluo-8 fluorescence. inhibition, % at 3 µM. 360,000 tested, 0.6% active;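 active = inhibition above a per-plate cutoff, the plate's mean sample inhibition plus 3 SD, cut at about 24% in these data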;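 note: 0% = DMSO plus EC80 ATP and 100% = DMSO alone without ATP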
OX1R antag-1: blocks the human orexin 1 receptor. CHO/OX1R cells, Fluo-8 calcium fluorescence, orexin A. 330,000 tested, 0.43% active. inhibition, % at 5 µM. AID 434989;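 active = inhibition above its plate's threshold, mean inhibition of all tested compounds on the plate plus 3 SD, cut at about 37% in these data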;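 note: 0% = orexin A challenge wells and 100% = SB-334867-A antagonist wells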
Target sequence (O43613 whole entry, looked up): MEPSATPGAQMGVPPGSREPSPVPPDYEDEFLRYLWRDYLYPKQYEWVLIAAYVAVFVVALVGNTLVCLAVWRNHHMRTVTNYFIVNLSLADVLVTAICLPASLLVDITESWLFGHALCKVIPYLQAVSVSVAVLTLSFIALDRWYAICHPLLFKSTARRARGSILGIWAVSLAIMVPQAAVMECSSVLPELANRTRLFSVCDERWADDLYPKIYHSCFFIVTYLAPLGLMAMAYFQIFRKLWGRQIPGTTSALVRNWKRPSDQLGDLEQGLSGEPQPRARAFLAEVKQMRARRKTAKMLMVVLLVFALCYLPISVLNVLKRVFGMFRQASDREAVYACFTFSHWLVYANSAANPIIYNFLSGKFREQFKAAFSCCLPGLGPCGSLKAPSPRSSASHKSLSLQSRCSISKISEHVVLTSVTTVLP
OX1R antag-2: antagonists of human orexin 1 receptor (OX1R). inhibition, % at 6.6 µM. 330,000 tested, 1.8% active. AID 485270. O43613. OX1R-expressing cells, FRET antagonist read-out; in the data active = inhibition mostly above about 38%, no sharp cut-off; inactive = mostly below about 40%;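 note: 0% = agonist challenge alone and 100% = reference antagonist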
OX1R Fluo8 conf: OX1R (human) antagonism, confirmed | shares compounds with OX1R antag-1 | inhibition, % at 5 µM | CHO/OX1R cells, orexin A calcium Fluo-8 fluorescence | 1,100 tested, 38% active; in the data active = inhibition above about 29%;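 note: 0% = agonist challenge alone and 100% = reference antagonist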
CHO Ca triplic: signal in parental CHO cells, OX1R antagonist counter-screen. shares compounds with OX1R antag-1. parental CHO-K1, ATP-induced calcium, Fluo-8 fluorescence. inhibition, % at 5.6 µM. 1,100 tested, 9.3% active. AID 492965;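 active = inhibition above a per-plate limit, the mean inhibition of that plate's test compounds plus 3 SD, cut at about 25% in these data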;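 note: 0% = ATP challenge with DMSO and 100% = DMSO without ATP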
OX1R HTRF confirm: OX1R (human) antagonism, HTRF confirmed; shares compounds with OX1R antag-2; OX1R-expressing cells, HTRF antagonist assay; inhibition, % at 6.6 µM; 1,800 tested, 49% active; in the data active = inhibition above about 55%;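 note: CHO cells expressing OX1R stimulated with orexin A at about EC80; 0% = agonist challenge alone and 100% = reference antagonist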
CHO-K1 HTRF cnt: counter-screen for OX1R antagonists: effect in parental CHO-K1 cells; shares compounds with OX1R antag-2; HTRF counterscreen; inhibition, % at 6.6 µM; 1,800 tested, 48% active; AID 493232; in the data active = inhibition above about 17%;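 note: 0% = agonist challenge with vehicle and 100% = vehicle alone without agonist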
An asterisk follows results filed as active. In the library only some 2.9% were active in any assay of this set; here they are far more common.

Screening COc1ccc(/C=C2\Oc3cc(OC(=O)N4CCOCC4)ccc3C2=O)cc1 returned M1 PAM parental 13.5, CHO-K1 Ca ag 2.1, CHO parental Ca -6.1, CHO-K1 Ca antag -9.0, OX1R antag-1 -38.3 and OX1R antag-2 6.1.
Screening O=C(CN1c2ccccc2S(=O)(=O)c2ccccc21)NCc1ccc(F)cc1 returned M1 PAM parental -14.4, CHO-K1 Ca ag 4.0, CHO parental Ca -6.4, CHO-K1 Ca antag 0.3, OX1R antag-1 24.2, OX1R antag-2 18.6, OX1R Fluo8 conf 3.2 and CHO Ca triplic -7.7.
For CN(CC(=O)Nc1nc2ccccc2s1)S(=O)(=O)c1ccc(Br)cc1 the results were M1 PAM parental 5.5, CHO-K1 Ca ag 7.4, CHO parental Ca 19.4, CHO-K1 Ca antag -14.1, OX1R antag-1 69.5*, OX1R antag-2 48.2*, OX1R Fluo8 conf 7.7, CHO Ca triplic -0.2, OX1R HTRF confirm 26.4 and CHO-K1 HTRF cnt 7.0.
For Cc1cccc(NC(=S)N/N=C/c2ccc([N+](=O)[O-])s2)c1 the results were M1 PAM parental 9.7, CHO-K1 Ca ag 3.0, CHO parental Ca -1.5, CHO-K1 Ca antag 9.3, OX1R antag-1 -11.1 and OX1R antag-2 46.0.
COc1ccc(S(=O)(=O)n2nc(OC(=O)c3c(-c4ccccc4Cl)noc3C)cc2N)cc1 was read as M1 PAM parental -2.1, CHO-K1 Ca ag -0.1, CHO parental Ca 4.3, CHO-K1 Ca antag 4.4, OX1R antag-1 36.3, OX1R antag-2 40.7, OX1R Fluo8 conf -7.7 and CHO Ca triplic -13.5.
For COc1ccc(CNC(=O)C/C(C)=N/NC(=O)C23CC4CC(CC(C4)C2)C3)cc1 the results were M1 PAM parental -0.1, CHO-K1 Ca ag 0.8, CHO parental Ca -13.3, CHO-K1 Ca antag 4.3, OX1R antag-1 -33.7 and OX1R antag-2 33.2.
`COc1ccc(N2CCN(C(=O)CCS(=O)(=O)c3cccc4nsnc34)CC2)cc1` gave M1 PAM parental -6.5, CHO-K1 Ca ag 0.5, CHO parental Ca -12.5, CHO-K1 Ca antag 10.2, OX1R antag-1 -15.6, OX1R antag-2 90.3*, OX1R HTRF confirm 37.3 and CHO-K1 HTRF cnt 48.2*.
O=C(CSc1ccc(-c2ccccc2)nn1)c1cccs1 was read as M1 PAM parental -22.0, CHO-K1 Ca ag 0.4, CHO parental Ca -7.4, CHO-K1 Ca antag 10.5, OX1R antag-1 49.8*, OX1R antag-2 101.5*, OX1R Fluo8 conf 99.3*, CHO Ca triplic -3.9, OX1R HTRF confirm 89.9* and CHO-K1 HTRF cnt -3.8.
O=c1c([N+](=O)[O-])cccn1Cc1ccccc1Cl was read as M1 PAM parental 7.1, CHO-K1 Ca ag 6.8, CHO parental Ca -7.8, CHO-K1 Ca antag -2.5, OX1R antag-1 -7.9, OX1R antag-2 78.9*, OX1R HTRF confirm 45.2 and CHO-K1 HTRF cnt 27.4*.
Cc1cc(N/N=C/c2ccccc2O)nc(-c2ccccc2O)n1 was read as M1 PAM parental 18.2, CHO-K1 Ca ag 2.2, CHO parental Ca 24.9, CHO-K1 Ca antag 1.4, OX1R antag-1 54.2*, OX1R antag-2 90.1*, OX1R Fluo8 conf 9.3, CHO Ca triplic 1.0, OX1R HTRF confirm 21.6 and CHO-K1 HTRF cnt 4.7.
Cc1cccc(C)c1-n1nnnc1C(c1ccnc2ccccc12)N1CCOCC1 (stereo not drawn) was read as M1 PAM parental -7.5, CHO-K1 Ca ag -0.5 and CHO-K1 Ca antag 3.6.
For CCOc1ccccc1NC(=O)CN1C(=O)NC(Cc2c[nH]c3ccccc23)C1=O (stereo not drawn) the results were M1 PAM parental 6.1, CHO-K1 Ca ag 2.1, CHO parental Ca -25.3, CHO-K1 Ca antag -16.0, OX1R antag-1 42.0*, OX1R antag-2 35.9*, OX1R Fluo8 conf 10.3, CHO Ca triplic -9.0, OX1R HTRF confirm 33.5 and CHO-K1 HTRF cnt -5.3.
For CCc1cc[n+](-c2nc([O-])sc2C=O)cc1 the results were M1 PAM parental 7.4, CHO-K1 Ca ag 0.0, CHO parental Ca -10.4, CHO-K1 Ca antag -1.5, OX1R antag-1 -9.6, OX1R antag-2 149.1*, OX1R HTRF confirm 46.8 and CHO-K1 HTRF cnt 62.2*.
O=C(C1CCN(c2ncnc3c2nc2n3CCCCC2)CC1)N1CCN(c2cccc(Cl)c2)CC1 was read as M1 PAM parental -0.4, CHO-K1 Ca ag 11.3, CHO parental Ca 5.4, CHO-K1 Ca antag 7.0, OX1R antag-1 31.3, OX1R antag-2 25.8, OX1R Fluo8 conf 21.9 and CHO Ca triplic -1.7.
For COc1ccc(/C=c2\s/c(=C/C(=O)c3ccc(C)cc3)[nH]c2=O)c(OC)c1 the results were M1 PAM parental -4.1, CHO-K1 Ca ag 1.1, CHO parental Ca 8.6, CHO-K1 Ca antag -2.8, OX1R antag-1 47.1*, OX1R antag-2 78.6*, OX1R Fluo8 conf 28.5, CHO Ca triplic 1.7, OX1R HTRF confirm 93.1* and CHO-K1 HTRF cnt 9.6.
`O=[N+]([O-])c1ccc(N/N=C2\CC3CC=CC23)c([N+](=O)[O-])c1` (stereo not drawn) gave M1 PAM parental 1.9, CHO-K1 Ca ag 8.9, CHO parental Ca 22.9, CHO-K1 Ca antag 12.0, OX1R antag-1 11.9, OX1R antag-2 82.2*, OX1R HTRF confirm 25.8 and CHO-K1 HTRF cnt 19.4*.
`CCOc1ccc(CCNC(=O)c2cc(C)nc3ccccc23)cc1OCC` gave M1 PAM parental 0.4, CHO-K1 Ca ag 0.9, CHO parental Ca -14.5, CHO-K1 Ca antag -6.0, OX1R antag-1 -22.1 and OX1R antag-2 40.2.
`Cc1ccc(C)c(OCC(=O)N/N=C/c2c(C)nn(-c3ccccc3)c2Cl)c1` gave CHO parental Ca -20.0, OX1R antag-1 34.4, OX1R antag-2 30.8, OX1R Fluo8 conf 10.5 and CHO Ca triplic -9.3.
COc1ccc(CCC(=O)N/N=C\c2cccs2)cc1 was read as M1 PAM parental -9.4, CHO-K1 Ca ag -0.1, CHO parental Ca -15.9, CHO-K1 Ca antag -8.4, OX1R antag-1 -14.6 and OX1R antag-2 13.4.
Screening CCc1nc2ccc(C(=O)NCCN3CCNC3=O)cn2c1N(C)CCC(C)C returned M1 PAM parental 13.2, CHO-K1 Ca ag 0.9 and CHO-K1 Ca antag -5.0.
`Cc1cc(SCC(=O)OC(C)C(=O)N(C)c2ccccc2)nc2ccccc12` (stereo not drawn) gave M1 PAM parental 17.0, CHO-K1 Ca ag 0.4, CHO parental Ca -25.6, CHO-K1 Ca antag -2.6, OX1R antag-1 48.1*, OX1R antag-2 38.0*, OX1R Fluo8 conf 15.2, CHO Ca triplic 0.9, OX1R HTRF confirm 60.8* and CHO-K1 HTRF cnt 0.3.
CC(=O)Nc1ccc(S(=O)(=O)N(Cc2ccccc2)c2ccccc2F)cc1 was read as M1 PAM parental 9.0, CHO-K1 Ca ag 2.3, CHO parental Ca -14.6, CHO-K1 Ca antag -0.2, OX1R antag-1 37.8, OX1R antag-2 63.1*, OX1R Fluo8 conf 33.8*, CHO Ca triplic -2.9, OX1R HTRF confirm 56.1* and CHO-K1 HTRF cnt -5.0.

Screening data as filed in PubChem.
